Here are results for 48 variants from the RNAGym collection of RNA variant scans (doi:10.1002/anie.201605470).

B1: Osa-1-4 twister ribozyme (parent)
chain: CCGCCUAACACUGCCAAUGCCGGUCCCAAGCCCGGAUAAAAGUGGAGGGGGCGG

This data set covers variants of B1. The experiment in a line: self-cleavage, relative activity (ratio to wild type); higher = more cleavage; co-transcriptional. In a few lines:
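A DNA template for a 54-nucleotide Oryza sativa twister ribozyme was synthesised with 97 % wild-type base and 1 % of each other base at the 48 positions downstream of the cleavage site. It was transcribed in vitro for 2 h at 37 °C, allowing co-transcriptional self-cleavage, then reverse-transcribed with a template-switching oligonucleotide, PCR-amplified and deep-sequenced. Cleavage status was scored from reads with or without upstream sequence. Relative activity is fraction cleaved normalised to wild type.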
As to CCGCCUAACACUGCCAAUGCCGGUCCCAAGCCCGGAUAAAUGUGGAGGGGGCGA [A41U G54A], the self-cleavage stood at 0.98. For the variant CCGCCUAACACUGCCAAUGCCGGUCCCAAGCCCGGAUAAAUGUGGAGGGGGCGC [A41U G54C], the self-cleavage came to 0.93.

With CCGCCUAACACUGCCAAUGCCGGUCCCAAGCCCGGAUAAAUGUGGAGGGGGCGU [A41U G54U], the self-cleavage was 0.99. Consider CCGCCUAACACUGCCAAUCCCGGUCCCAAGCCCGGAUAAAUGUGGAGGGGGCGG [A41U G19C], for which the self-cleavage turned out to be 0.24. The value for CCGCCUAACACUGCCAAUACCGGUCCCAAGCCCGGAUAAAUGUGGAGGGGGCGG [A41U G19A] was 0.94; that for CCGCCUAACACUGCCAAUUCCGGUCCCAAGCCCGGAUAAAUGUGGAGGGGGCGG [A41U G19U] was 0.35. The value for CCGCCUAACACUGCCAAUGCCGGUCCCAAGCCGGGAUAAAUGUGGAGGGGGCGG [A41U C33G] was 0.1; that for CCGCCUAACACUGCCAAUGCCGGUCCCAAGCCAGGAUAAAUGUGGAGGGGGCGG [A41U C33A] was 0.14.

For CCGCCUAACACUGCCAAUGCCGGUCCCAAGCCUGGAUAAAUGUGGAGGGGGCGG [A41U C33U], the self-cleavage was 0.81. As for CCGCCUAACACUGCCAAUGCCGGUCCCAAGCCCGGAUAAAUGUGGACGGGGCGG [A41U G47C], the self-cleavage was found to be 0.11.

Consider CCGCCUAACACUGCCAAUGCCGGUCCCAAGCCCGGAUAAAUGUGGAAGGGGCGG [A41U G47A], for which the self-cleavage amounted to 0.27. On to CCGCCUAACACUGCCAAUGCCGGUCCCAAGCCCGGAUAAAUGUGGAUGGGGCGG [A41U G47U], for which the self-cleavage is 0.25. For the variant CCGCCUAACACUGCCAAUGCCGGUCCCAAGCCCGGAUAAAUGUGGAGGGGGCCG [A41U G53C], the self-cleavage was found to be 0.11. Consider CCGCCUAACACUGCCAAUGCCGGUCCCAAGCCCGGAUAAAUGUGGAGGGGGCUG [A41U G53U], for which the self-cleavage was determined as 0.36.

As for CCGCCUAACACUGCCAAUGCCGGUCCCAAGCCCGGAUAAAUGUGGAGGGGGCAG [A41U G53A], the self-cleavage came out at 0.89. CCGCCUAACACUGCCAAUGCCGGUCCCAAGCCCGGAUAAAUGUGGAGUGGGCGG [A41U G48U]: the self-cleavage amounted to 0.07. For the variant CCGCCUAACACUGCCAAUGCCGGUCCCAAGCCCGGAUAAAUGUGGAGAGGGCGG [A41U G48A], the self-cleavage came out at 0.09.

As to CCGCCUAACACUGCCAAUGCCGGUCCCAAGCCCGGAUAAAUGUGGAGCGGGCGG [A41U G48C], the self-cleavage was 0.1.

Consider CCGCCUAACACUGCCAAUGCCGGUCCCAAGCCCGGAUAAAUAUGGAGGGGGCGG [A41U G42A], for which the self-cleavage stood at 0.35. Consider CCGCCUAACACUGCCAAUGCCGGUCCCAAGCCCGGAUAAAUUUGGAGGGGGCGG [A41U G42U], for which the self-cleavage was 0.15. On to CCGCCUAACACUGCCAAUGCCGGUCCCAAGCCCGGAUAAAUCUGGAGGGGGCGG [A41U G42C], for which the self-cleavage worked out at 0.2.

For the variant CCGCCUAACACUGCCAAUGCCGGUCCCAAGCCCGGAUAAAAAUGGAGGGGGCGG [G42A], the self-cleavage was 0.84. On to CCGCCUAACACUGCCAAUGCCAGUCCCAAGCCCGGAUAAAUGUGGAGGGGGCGG [A41U G22A], for which the self-cleavage came to 1. The value for CCGCCUAACACUGCCAAUGCCCGUCCCAAGCCCGGAUAAAUGUGGAGGGGGCGG [A41U G22C] was 0.1; that for CCGCCUAACACUGCCAAUGCCUGUCCCAAGCCCGGAUAAAUGUGGAGGGGGCGG [A41U G22U] was 0.85; that for CCGCCUAACACUGCCAAUGCCGGUCCCAAGCCCGGAGAAAUGUGGAGGGGGCGG [A41U U37G] was 1.02. The value for CCGCCUAACACUGCCAAUGCCGGUCCCAAGCCCGGACAAAUGUGGAGGGGGCGG [A41U U37C] was 1.03. The figure for CCGCCUAACACUGCCAAUGCCGGUCCCAAGCCCGGAAAAAUGUGGAGGGGGCGG [A41U U37A] is 0.98; for CCGCCUAACACUGCCAAUGCCGGUCCCAAGCCCGGAUAAAUGUAGAGGGGGCGG [A41U G44A] it is 0.88; for CCGCCUAACACUGCCAAUGCCGGUCCCAAGCCCGGAUAAAUGUCGAGGGGGCGG [A41U G44C] it is 0.98. Regarding CCGCCUAACACUGCCAAUGCCGGUCCCAAGCCCGGAUAAAUGUUGAGGGGGCGG [A41U G44U], the self-cleavage is 0.87. The value for CCGCCUAACACUGCCAAUGCCGUUCCCAAGCCCGGAUAAAUGUGGAGGGGGCGG [A41U G23U] was 0.09; that for CCGCCUAACACUGCCAAUGCCGAUCCCAAGCCCGGAUAAAUGUGGAGGGGGCGG [A41U G23A] was 0.62. Take CCGCCUAACACUGCCAAUGCCGCUCCCAAGCCCGGAUAAAUGUGGAGGGGGCGG [A41U G23C]: the self-cleavage worked out at 0.08.

In the case of CCGCCUAACACUCCCAAUGCCGGUCCCAAGCCCGGAUAAAUGUGGAGGGGGCGG [A41U G13C], the self-cleavage is 0.03.

As for CCGCCUAACACUUCCAAUGCCGGUCCCAAGCCCGGAUAAAUGUGGAGGGGGCGG [A41U G13U], the self-cleavage is 0.03. The figure for CCGCCUAACACUACCAAUGCCGGUCCCAAGCCCGGAUAAAUGUGGAGGGGGCGG [A41U G13A] is 0.14. The figure for CCGCCUAACACUGCCAAUGCCGGUCCCAAGCCCGGAUAAAUGUGGAGGGGACGG [A41U G51A] is 0.59; for CCGCCUAACACUGCCAAUGCCGGUCCCAAGCCCGGAUAAAUGUGGAGGGGUCGG [A41U G51U] it is 0.26. The value for CCGCCUAACACUGCCAAUGCCGGUCCCAAGCCCGGAUAAAUGUGGAGGGGCCGG [A41U G51C] was 0.1; that for CCGCCUAACACUGCCAAUGCCGGUCCCAAGCCCGGAUAAAUGAGGAGGGGGCGG [A41U U43A] was 0.81. As for CCGCCUAACACUGCCAAUGCCGGUCCCAAGCCCGGAUAAAUGCGGAGGGGGCGG [A41U U43C], the self-cleavage worked out at 0.33. As to CCGCCUAACACUGCCAAUGCCGGUCCCAAGCCCGGAUAAAUGGGGAGGGGGCGG [A41U U43G], the self-cleavage turned out to be 0.32. The figure for CCGCCUAACACCGCCAAUGCCGGUCCCAAGCCCGGAUAAAUGUGGAGGGGGCGG [A41U U12C] is 0.91; for CCGCCUAACACGGCCAAUGCCGGUCCCAAGCCCGGAUAAAUGUGGAGGGGGCGG [A41U U12G] it is 0.69.

Regarding CCGCCUAACACAGCCAAUGCCGGUCCCAAGCCCGGAUAAAUGUGGAGGGGGCGG [A41U U12A], the self-cleavage was found to be 1.05. The value for CCGCCUAACACUGCCAAUGCCGGACCCAAGCCCGGAUAAAUGUGGAGGGGGCGG [A41U U24A] was 0.22. The figure for CCGCCUAACACUGCCAAUGCCGGGCCCAAGCCCGGAUAAAUGUGGAGGGGGCGG [A41U U24G] is 0.02.
